Measured values published in ChEMBL document CHEMBL2040734, “Benzothiazoles: search for anticancer agents” (2012).

Legend:
Type in all cases: functional
[1] = tested on: HL-60(TB); assay: Cytotoxicity against human HL-60(TB) cells assessed as cell growth at 10 uM after 48 hrs by sulforhodamine B assay; conditions: HL-60, 48 h, read-out: Activity
Summary of the method: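 NCI five-dose screen on the HL-60(TB) leukaemia line, grown in RPMI 1640 with 5% FBS and 2 mM L-glutamine and plated for 24 h before dosing. DMSO stocks were diluted in medium. Cells were exposed 48 h at 37 °C, then settled cells were fixed in 16% TCA (final) and stained with SRB, absorbance 515 nm. Percent growth = (Ti−Tz)/(C−Tz)×100, or (Ti−Tz)/Tz×100 when Ti<Tz.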

[2] = tested on: SK-MEL-28; assay: Cytotoxicity against human SK-MEL-28 cells assessed as cell growth at 0.01 uM after 48 hrs by sulforhodamine B assay; conditions: SK-MEL-28, 48 h, read-out: Activity
[3] = tested on: SF-268; assay: Cytotoxicity against human SF268 cells assessed as cell growth at 0.01 uM after 48 hrs by sulforhodamine B assay; conditions: SF-268, 48 h, read-out: Activity
[4] = tested on: MDA-MB-231; assay: Cytotoxicity against human MDA-MB-231 cells assessed as cell growth at 10 uM after 48 hrs by sulforhodamine B assay; conditions: MDA-MB-231, 48 h, read-out: Activity
[5] = tested on: MDA-MB-435; assay: Cytotoxicity against human MDA-MB-435 cells assessed as cell growth at 10 uM after 48 hrs by sulforhodamine B assay; conditions: MDA-MB-435, 48 h, read-out: Activity
[6] = tested on: HCT-15; assay: Cytotoxicity against human HCT15 cells assessed as cell growth at 1 uM after 48 hrs by sulforhodamine B assay; conditions: HCT-15, 48 h, read-out: Activity
Summary of the method: (§1)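 Five-dose NCI panel run at 0.01, 0.1, 1, 10 and 100 µM. Cells were in RPMI 1640 with 5% FBS and 2 mM L-glutamine, seeded at 5000–40,000 cells/well and pre-incubated 24 h. Drug was diluted from a DMSO stock into medium with 50 µg/ml gentamicin. Exposure was 48 h at 37 °C, 5% CO2. Cells were fixed with cold TCA and stained with 0.4% SRB, read at 515 nm. Percent growth came from time-zero, control and test absorbances.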

[7] = tested on: NCI-H460; assay: Cytotoxicity against human NCI-H460 cells assessed as cell growth at 10 uM after 48 hrs by sulforhodamine B assay; conditions: NCI-H460, 48 h, read-out: Activity
[8] = tested on: CAKI-1; assay: Cytotoxicity against human Caki1 cells assessed as cell growth at 10 uM after 48 hrs by sulforhodamine B assay; conditions: CAKI-1, 48 h, read-out: Activity
Summary of the method: (§2)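 NCI-60 five-dose screen. Cells were grown in RPMI 1640 with 5% FBS and 2 mM L-glutamine and preincubated 24 h. Compound (DMSO stock) was tested at 0.01, 0.1, 1, 10 and 100 µM for 48 h at 37 °C. Cells were fixed in situ with cold TCA (final 10%) and stained with 0.4% SRB. A515 was read, and percent growth was calculated against time-zero and control plates.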

[9] = tested on: CCRF-CEM; assay: Growth inhibition of human CCRF-CEM cells after 48 hrs by sulforhodamine B assay
Summary of the method: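 Cells were in RPMI 1640 with 5% FBS and pre-incubated 24 h. Read-out was TCA fixation, SRB staining and absorbance at 515 nm. GI50 was the concentration where [(Ti−Tz)/(C−Tz)]×100 = 50, taken from log concentration vs % growth curves. It is given as ">" the top concentration when not reached.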

[10] = tested on: RPMI-8226; assay: Cytotoxicity against human RPMI8226 cells assessed as cell growth at 1 uM after 48 hrs by sulforhodamine B assay; conditions: RPMI-8226, 48 h, read-out: Activity
[11] = tested on: OVCAR-8; assay: Cytotoxicity against human OVCAR8 cells assessed as cell growth at 0.01 uM after 48 hrs by sulforhodamine B assay; conditions: OVCAR-8, 48 h, read-out: Activity
[12] = tested on: MDA-MB-435; assay: Cytotoxicity against human MDA-MB-435 cells assessed as cell growth at 0.01 uM after 48 hrs by sulforhodamine B assay; conditions: MDA-MB-435, 48 h, read-out: Activity
[13] = tested on: KM12; assay: Cytotoxicity against human KM12 cells assessed as cell growth at 0.1 uM after 48 hrs by sulforhodamine B assay; conditions: KM12, 48 h, read-out: Activity
[14] = tested on: CCRF-CEM; assay: Cytotoxicity against human CCRF-CEM cells assessed as cell growth at 0.1 uM after 48 hrs by sulforhodamine B assay; conditions: read-out: Activity
Summary of the method: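 CCRF-CEM suspension leukemia cells in RPMI 1640 with 5% FBS and 2 mM L-glutamine, plated 24 h before dosing. Five concentrations (0.01–100 µM) were applied from a DMSO stock for 48 h at 37 °C. Settled cells were fixed with 80% TCA (final 16%) and stained with SRB, with read-out at 515 nm. Percent growth was derived from time-zero and control absorbances.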

[15] = tested on: U-251; assay: Cytotoxicity against human U251 cells assessed as cell growth at 0.01 uM after 48 hrs by sulforhodamine B assay; conditions: U-251, 48 h, read-out: Activity
[16] = tested on: BT-549; assay: Cytotoxicity against human BT549 cells assessed as cell growth at 1 uM after 48 hrs by sulforhodamine B assay; conditions: BT-549, 48 h, read-out: Activity; summary of the method: as §2
[17] = tested on: U-251; assay: Cytotoxicity against human U251 cells assessed as cell growth at 1 uM after 48 hrs by sulforhodamine B assay; conditions: U-251, 48 h, read-out: Activity
[18] = tested on: HCT-15; assay: Cytotoxicity against human HCT15 cells assessed as cell growth at 10 '-5 M after 48 hrs by sulforhodamine B assay; conditions: HCT-15, 48 h, read-out: Activity
Summary of the method: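 Primary one-dose screen across the NCI 60-line panel at 10 µM. Cells were grown in RPMI 1640 with 5% FBS and 2 mM L-glutamine and held 24 h before drug. Drug was diluted from a DMSO concentrate. Exposure was 48 h at 37 °C, 5% CO2. Cells were fixed with TCA and stained with SRB, with absorbance read at 515 nm. Percent growth was calculated against time-zero and untreated control.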

[19] = tested on: DU-145; assay: Cytotoxicity against human DU145 cells assessed as cell growth at 10 uM after 48 hrs by sulforhodamine B assay; conditions: DU-145, 48 h, read-out: Activity; summary of the method: as §1
[20] = tested on: SK-OV-3; assay: Cytotoxicity against human SKOV3 cells assessed as cell growth at 100 uM after 48 hrs by sulforhodamine B assay; conditions: SK-OV-3, 48 h, read-out: Activity
[21] = tested on: SF-295; assay: Cytotoxicity against human SF295 cells assessed as cell growth at 100 uM after 48 hrs by sulforhodamine B assay; conditions: SF-295, 48 h, read-out: Activity
[22] = tested on: NCI/ADR-RES; assay: Cytotoxicity against human NCI/ADR-RES cells assessed as cell growth at 0.1 uM after 48 hrs by sulforhodamine B assay; conditions: read-out: Activity

Compound	growth at 10 µM [1] [%]	growth at 0.01 µM [2] [%]	growth at 0.01 µM [3] [%]	growth at 10 µM [4] [%]	growth at 10 µM [5] [%]	growth at 1 µM [6] [%]	growth at 10 µM [7] [%]	growth at 10 µM [8] [%]	GI50 [9] [µM]	LC50 [9] [µM]	TGI [9] [µM]	growth at 1 µM [10] [%]	growth at 0.01 µM [11] [%]	growth at 0.01 µM [12] [%]	growth at 0.1 µM [13] [%]	growth at 0.1 µM [14] [%]	growth at 0.01 µM [15] [%]	growth at 1 µM [16] [%]	growth at 1 µM [17] [%]	growth at 10 µM [18] [%]	also measured
Cc1ccc2nc(Nc3c(C)cccc3C)sc2c1	30	94	94	22	-26	48	22	27	> 100	> 100	> 100	75	103	95	103	89	97	63	80	19.9	growth at 10 µM [19]: 75%; growth at 100 µM [20]: 54%; growth at 100 µM [21]: 14%; growth at 0.1 µM [22]: 93%
Clc1cccc(Cl)c1Nc1nc2cccc(Cl)c2s1	-47	93	98	-93	-77	59	-75	-90	1.32	> 100	4.43	46	101	96	101	93	104	79	68	-42.5	growth at 10 µM [19]: -96%; growth at 100 µM [20]: -100%; growth at 100 µM [21]: -51%; growth at 0.1 µM [22]: 87%
